Measured values taken from ChEMBL document CHEMBL4020708, “Studies of CDK 8/19 inhibitors: Discovery of novel and selective CDK8/19 dual inhibitors and elimination of their CYP3A4 time-dependent inhibition potential” (Bioorg Med Chem, 2017).
Converted amounts (≈) assume the structure as drawn.

Legend:
CDK8/Cyclin C = CDK8/Cyclin C (Homo sapiens, UniProt P49336); experiment: Inhibition of kinase tracer 236 binding to full length N terminal GST-tagged human CDK8 (1 to 464 end residues) /CycC ( 1 to 283 end residues) expressed in baculovirus expression system after 60 min by TR-FRET assay
How it was run: (§1)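 TR-FRET ligand displacement using 20 nM GST-CDK8/CycC or GST-CDK19/CycC, 20 nM Kinase Tracer 236 and Tb-anti-GST antibody. Buffer 25 mM HEPES, 10 mM MgCl₂, 2 mM DTT, 0.01% Tween-20. Incubated 60 min at rt.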

[1] = biological target: Cyclin-dependent kinase 8 (Homo sapiens, UniProt P49336); experiment: Inhibition of CDK8 in human SW480 cells assessed as reduction in IFN-gamma induced STAT1 phosphorylation at Ser727 residues preincubated for 2 hrs followed by IFN-gamma addition measured after 1 hr by In-cell western assay; type: cell-based
How it was run: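 SW480 cells kept in L-15 with 10% FBS at 37 °C and plated at 6000 cells/well overnight. Compound applied 2 h, then 10 ng/mL IFN-γ for 1 h. Cells fixed, permeabilized and blocked, then probed overnight at 4 °C with anti-pSTAT1 Ser727. IRDye 800CW secondary plus DRAQ5 for DNA, Odyssey imaging.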

Plasma = experiment: Drug level in mouse plasma treated with (E)-3-(4-(1-Methyl-1H-pyrazol-4-yl)pyridin-3-yl)-N-(4-(morpholinomethyl)phenyl)acrylamide at 1 mg/kg, po administered as cassette dose measured up to 8 hrs by LC/MS/MS analysis; type: ADME, organism-based; settings: in vivo
How it was run: (§2)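 Cassette dosing to non-fasted mice, 1 mg/kg po (0–8 h). Plasma obtained from blood by centrifugation, deproteinized with acetonitrile, centrifuged, and the supernatant analysed by LC/MS/MS.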

[2] = biological target: Cyclin-C/Cyclin-dependent kinase 19 (Homo sapiens, UniProt Q9BWU1); experiment: Inhibition of kinase tracer 236 binding to GST-tagged CDK19/CycC (unknown origin) after 60 min by TR-FRET assay; type: protein-complex assay; how it was run: as §1
Liver [3] = experiment: Intrinsic clearance in mouse liver microsomes at 1 umol/L after 15 to 30 mins in presence of NADPH by LC/MS/MS analysis; type: ADME, microsome; settings: 1 µM
How it was run: (§3)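 Human or mouse liver microsomes at 0.2 mg/mL protein in 50 mmol/L phosphate buffer pH 7.4 with 1 μmol/L compound. Reaction started with an NADPH-generating system and stopped at 15 and 30 min with acetonitrile. LC/MS/MS readout. Intrinsic clearance taken as initial metabolic velocity (slope of concentration-time) divided by compound concentration.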

Liver [4] = experiment: Intrinsic clearance in human liver microsomes at 1 umol/L after 15 to 30 mins in presence of NADPH by LC/MS/MS analysis; type: ADME, microsome; settings: 1 µM; how it was run: as §3
CYP3A4 = CYP3A4 (Homo sapiens, UniProt P08684); experiment: Time-dependent inhibition of CYP3A4 in human liver microsomes assessed as reduction in testosterone to 6beta-hydroxytestosterone conversion by measuring remaining activity at 30 uM preincubated for 60 mins followed by testosterone addition measured after 20 mins in presence of NADPH by UPLC analysis relative to control; type: ADME; settings: probe testosterone (6beta-hydroxylation), read-out: Activity
How it was run: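 Compound at 30 μM preincubated with human liver microsomes in phosphate buffer pH 7.4 at 37 °C for 0 or 60 min with an NADPH-generating system. Testosterone then added for 20 min, and 6β-hydroxytestosterone measured by UPLC. Activity expressed as % of DMSO control; % remaining taken after 60 min preincubation.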

[5] = Solubility of the compound at pH 6.8; type: physicochemical; settings: buffer
How it was run: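 Compound added from DMSO solution to JP 2nd disintegration fluid (pH 6.8) and incubated. Precipitate removed by filtration, and filtrate concentration measured by plate reader or HPLC.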

[6] = Cmax in mouse at 1 mg/kg, po administered as cassette dose measured up to 8 hrs by LC/MS/MS analysis; type: ADME, organism-based; parameters: dose 1 mg/kg, route oral; settings: in vivo; how it was run: as §2
[7] = Oral bioavailability in mouse at 1 mg/kg administered as cassette dose measured up to 8 hrs by LC/MS/MS analysis; type: ADME, organism-based; settings: in vivo
How it was run: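 Bioavailability from mouse cassette dosing, 0.1 mg/kg iv and 1 mg/kg po, non-fasted animals. Plasma was deproteinized with acetonitrile and compound quantified by LC/MS/MS.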

[8] = AUC (0 to 8 hrs) in mouse at 1 mg/kg, po administered as cassette dose by LC/MS/MS analysis; type: ADME, organism-based; parameters: time < 8 hr, dose 1 mg/kg, route oral; settings: in vivo; how it was run: as §2
[9] = MRT in mouse at 1 mg/kg, po administered as cassette dose measured up to 8 hrs by LC/MS/MS analysis; type: ADME, organism-based; settings: in vivo; how it was run: as §2
[10] = Total clearance in mouse at 1 mg/kg, po administered as cassette dose measured up to 8 hrs by LC/MS/MS analysis; type: ADME, organism-based; settings: in vivo

Sequence of CDK8/Cyclin C (P49336 whole entry): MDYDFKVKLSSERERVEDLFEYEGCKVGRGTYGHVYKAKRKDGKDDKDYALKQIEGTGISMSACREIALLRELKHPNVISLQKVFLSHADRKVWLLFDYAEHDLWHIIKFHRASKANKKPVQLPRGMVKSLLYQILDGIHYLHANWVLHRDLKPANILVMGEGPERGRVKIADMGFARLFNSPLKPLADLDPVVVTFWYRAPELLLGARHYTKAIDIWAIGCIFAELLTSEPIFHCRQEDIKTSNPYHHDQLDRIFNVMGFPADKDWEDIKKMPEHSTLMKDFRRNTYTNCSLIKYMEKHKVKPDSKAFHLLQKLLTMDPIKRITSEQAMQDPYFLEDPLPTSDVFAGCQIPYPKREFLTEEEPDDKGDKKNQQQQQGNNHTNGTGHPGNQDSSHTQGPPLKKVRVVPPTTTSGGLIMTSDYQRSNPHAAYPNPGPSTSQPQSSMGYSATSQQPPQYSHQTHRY
Sequence of CDK8/Cyclin C (P24863 whole entry, further chain): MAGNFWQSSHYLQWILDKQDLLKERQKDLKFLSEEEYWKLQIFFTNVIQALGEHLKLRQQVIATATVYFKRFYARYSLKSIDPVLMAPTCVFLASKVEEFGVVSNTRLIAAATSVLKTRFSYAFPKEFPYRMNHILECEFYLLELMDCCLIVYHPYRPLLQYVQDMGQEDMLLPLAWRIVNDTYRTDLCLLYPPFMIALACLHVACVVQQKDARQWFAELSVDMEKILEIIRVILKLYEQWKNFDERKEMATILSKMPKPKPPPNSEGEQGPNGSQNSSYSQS
Sequence of Cyclin-dependent kinase 8 (P49336 whole entry): as the sequence (P49336 whole entry) above
Sequence of Cyclin-C/Cyclin-dependent kinase 19 (Q9BWU1 whole entry): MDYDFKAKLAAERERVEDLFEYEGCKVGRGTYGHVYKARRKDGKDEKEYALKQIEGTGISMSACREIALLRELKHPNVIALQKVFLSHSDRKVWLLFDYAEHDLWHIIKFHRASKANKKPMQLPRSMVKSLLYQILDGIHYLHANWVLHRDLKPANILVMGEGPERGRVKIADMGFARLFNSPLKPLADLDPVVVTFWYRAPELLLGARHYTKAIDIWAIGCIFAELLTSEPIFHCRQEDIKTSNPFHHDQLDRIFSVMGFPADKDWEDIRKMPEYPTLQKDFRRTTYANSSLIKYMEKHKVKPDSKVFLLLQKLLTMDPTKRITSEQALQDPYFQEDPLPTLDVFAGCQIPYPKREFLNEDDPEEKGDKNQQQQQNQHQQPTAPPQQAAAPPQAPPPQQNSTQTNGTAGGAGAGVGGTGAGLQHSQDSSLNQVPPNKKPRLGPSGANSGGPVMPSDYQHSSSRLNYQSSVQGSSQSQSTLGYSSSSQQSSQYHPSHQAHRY
Sequence of Cyclin-C/Cyclin-dependent kinase 19 (P24863 whole entry, further chain): as the sequence (P24863 whole entry, further chain) above
Sequence of CYP3A4 (P08684 whole entry): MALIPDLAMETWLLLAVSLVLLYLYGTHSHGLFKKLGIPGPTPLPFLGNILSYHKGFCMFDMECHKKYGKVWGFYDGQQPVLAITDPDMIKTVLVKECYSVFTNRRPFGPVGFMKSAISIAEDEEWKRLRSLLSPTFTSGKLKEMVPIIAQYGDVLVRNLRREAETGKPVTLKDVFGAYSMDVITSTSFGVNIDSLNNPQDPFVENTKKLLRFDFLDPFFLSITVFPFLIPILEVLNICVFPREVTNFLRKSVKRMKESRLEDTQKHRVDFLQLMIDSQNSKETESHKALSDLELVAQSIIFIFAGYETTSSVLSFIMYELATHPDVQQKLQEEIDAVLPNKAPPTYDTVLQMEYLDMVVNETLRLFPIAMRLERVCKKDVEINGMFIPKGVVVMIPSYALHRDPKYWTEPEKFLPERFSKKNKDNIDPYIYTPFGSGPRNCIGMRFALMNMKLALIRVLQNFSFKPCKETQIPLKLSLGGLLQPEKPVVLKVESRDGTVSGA

Row | SMILES | IC50 (CDK8/Cyclin C) [nM] | EC50 [1] [nM] | activity at 20 min, 30 µM (CYP3A4) [%] | also measured
1 | NC(=O)c1ccc(-c2ccncc2/C=C/C(=O)Nc2ccc(CN3CCOCC3)cc2)s1 | 8.3 | 690 |  | 
2 | Cn1cc(-c2cc[n+]([O-])cc2/C=C/C(=O)Nc2ccc(CN3CCOCC3)cc2)cn1 |  |  |  | Drug metabolism (Plasma): Metabolite_Detected
3 | O=C(/C=C/c1cnccc1-c1cnn(C(F)F)c1)Nc1ccc(CN2CCOCC2)cc1 | 6.4 to 24 | 11 to 50 |  | 
4 | O=C(/C=C/c1cnccc1-c1cn[nH]c1)Nc1ccc(CN2CCOCC2)cc1 | 0.54 to 80 | 21 to 370 |  | IC50 [2]: 100 nM; Drug metabolism (Plasma): Metabolite_Detected; intrinsic clearance (Liver [3]): 6.7 µL/min/mg; microsomal intrinsic clearance (Liver [4]): 5.1 µL/min/mg
5 | Cn1cnc2cc(-c3ccncc3/C=C/C(=O)Nc3ccc(CN4CCOCC4)cc3)ccc21 | 4800 | > 10000 |  | 
6 | Cn1cc(-c2cc(N)ncc2/C=C/C(=O)Nc2ccc(CN3CCOCC3)cc2)cn1 | 990 | 1300 |  | 
7 | Cn1cc(-c2ccncc2/C=C/C(=O)Nc2ccc3c(c2)CN(CC(F)(F)F)CC3)cn1 | 3.2 | 8.4 | 22 | solubility [5]: 8.9 µg/mL (≈ 20.2 µM)
8 | O=C(/C=C/c1cnccc1-c1cnn(CC(F)(F)F)c1)Nc1ccc(CN2CCOCC2)cc1 | 28 | 150 |  | 
9 | CC1CN(Cc2ccc(NC(=O)/C=C/c3cnccc3-c3cnn(C)c3)cc2)CCO1 (stereo unspecified) | 6.7 | 16 | 84 | 
10 | O=C(/C=C/c1cnccc1-c1cnn(C2CC2)c1)Nc1ccc(CN2CC3CC2CO3)cc1 (stereo unspecified) | 9.6 | 3.1 | 101 | solubility [5]: > 92 µg/mL
11 | O=C(/C=C/c1cnccc1-c1cnn(C2CC2)c1)Nc1ccc2c(c1)CCN(CC(F)(F)F)C2 | 7.1 | 14 | 88 | solubility [5]: 3.9 µg/mL (≈ 8.34 µM)
12 | O=C(/C=C/c1cncc(F)c1-c1cnn(C2CC2)c1)Nc1ccc(CN2CCOCC2)cc1 | 6.5 | 2.3 | 46 | 
13 | Cn1cc(-c2ccncc2/C=C/C(N)=O)cn1 | > 10000 | > 10000 |  | 
14 | O=C(/C=C/c1cnccc1-c1cnn(Cc2ccccc2)c1)Nc1ccc(CN2CCOCC2)cc1 | 4.5 | 28 |  | Cmax [6]: 15.7 ng/mL; bioavailability [7]: 15.5%; AUC(0-t) at 8 h [8]: 26.9 ng·h/mL; MRT [9]: 1.2 h; intrinsic clearance (Liver [3]): 118 µL/min/mg; microsomal intrinsic clearance (Liver [4]): 78 µL/min/mg; CL/F [10]: 96.1 mL/min/kg
15 | Cn1cc(-c2ccncc2/C=C/C(=O)Nc2ccc(CNCCO)cc2)cn1 |  |  |  | Drug metabolism (Plasma): Metabolite_Detected
16 | O=C(/C=C/c1cnccc1-c1cncs1)Nc1ccc(CN2CCOCC2)cc1 | 41 | 140 |  | 
17 | O=C(/C=C/c1cnccc1-c1cnn(C2CC2)c1)Nc1ccc(CN2CC3CC(C2)O3)cc1 | 6.7 | 5.5 | 108 | solubility [5]: 60 µg/mL (≈ 136 µM)
18 | Cn1cc(-c2ccncc2/C=C/C(=O)Nc2ccc(CN3CC(F)(F)C3)cc2)cn1 | 11 | 84 | 98 | solubility [5]: 44 µg/mL (≈ 107 µM)

Row | SMILES | IC50 (CDK8/Cyclin C) [nM] | EC50 [1] [nM] | activity at 20 min, 30 µM (CYP3A4) [%] | also measured
19 | Cn1cc(-c2c(F)cncc2/C=C/C(=O)Nc2ccc(CN3CCOCC3)cc2)cn1 | 5.2 | 3.6 | 60 | 
20 | O=C(CCc1cnccc1-c1cnn(C2CC2)c1)Nc1ccc(CN2CCOCC2)cc1 | 29 | 130 | 59 | IC50 [2]: 41 nM
21 | Cn1cc(-c2ccncc2/C=C/C(=O)Nc2ccc(CN3CC4CC3CO4)cc2)cn1 (stereo unspecified) | 16 | 19 | 100 | solubility [5]: > 82 µg/mL
22 | Cn1cc(-c2ccnc(O)c2/C=C/C(=O)Nc2ccc(CN3CCOCC3)cc2)cn1 | > 10000 | > 10000 | 89 | 
23 | Cn1cc(-c2ccncc2/C=C/C(=O)Nc2ccccc2)cn1 | 51 | 110 | 97 | solubility [5]: 26 µg/mL (≈ 85.4 µM)
24 | Cn1cc(-c2ccncc2/C=C/C(=O)Nc2ccc3c(c2)CCN(CC(F)(F)F)C3)cn1 | 4.5 | 7 | 91 | solubility [5]: > 81 µg/mL
25 | CC1COCCN1Cc1ccc(NC(=O)/C=C/c2cnccc2-c2cnn(C)c2)cc1 (stereo unspecified) | 20 | 27 | 59 | solubility [5]: > 75 µg/mL
26 | O=C(/C=C/c1cnccc1-c1cnsc1)Nc1ccc(CN2CCOCC2)cc1 | 27 | 110 |  | 
27 | O=C(/C=C/c1cnccc1-c1cnn(C2CC2)c1)Nc1ccc(CN2CCOCC2)cc1 | 6.4 | 11 | 54 | IC50 [2]: 7.6 nM; Cmax [6]: 208 ng/mL; bioavailability [7]: 51.2%; AUC(0-t) at 8 h [8]: 340 ng·h/mL; MRT [9]: 1.5 h; intrinsic clearance (Liver [3]): 64 µL/min/mg; microsomal intrinsic clearance (Liver [4]): 25 µL/min/mg; CL/F [10]: 25.4 mL/min/kg
28 | Cn1cc(-c2ccncc2/C=C/C(=O)Nc2ccc(CN3C4CCC3COC4)cc2)cn1 | 6.3 | 17 | 99 | 
29 | Cn1cc(-c2ccncc2CCC(=O)Nc2ccc(CN3CCOCC3)cc2)cn1 | 41 | 95 | 71 | IC50 [2]: 50 nM
30 | O=C(/C=C/c1cnccc1-c1ccc2[nH]cnc2c1)Nc1ccc(CN2CCOCC2)cc1 | 1.5 | 10 |  | 
31 | COc1ncc(-c2ccncc2/C=C/C(=O)Nc2ccc(CN3CCOCC3)cc2)s1 | 8.1 | 12 |  | 
32 | COc1ccc(-c2ccncc2/C=C/C(=O)Nc2ccc(CN3CCOCC3)cc2)s1 | 28 | 97 |  | 
33 | Cn1cnc2ccc(-c3ccncc3/C=C/C(=O)Nc3ccc(CN4CCOCC4)cc3)cc21 | 2.5 | 2.4 |  | 
34 | Cn1cc(-c2ccncc2/C=C/C(=O)Nc2ccc(CN3CCOCC3=O)cc2)cn1 |  |  |  | Drug metabolism (Plasma): Metabolite_Detected
35 | Cn1cc(-c2ccncc2/C=C/C(=O)Nc2ccc(CN3CCC(F)(F)C3)cc2)cn1 | 6.2 | 17 | 69 | solubility [5]: 33 µg/mL (≈ 77.9 µM)
